For test [1], the target named is Sodium-dependent serotonin transporter (Rattus norvegicus, UniProt P31652). The test can be described thus: Inhibition of uptake of 5-HT in rat brain cortex. It counts as functional, tissue-based.
For test [2], the system named is Rattus norvegicus. As to the kind of experiment: Antagonism of tetrabenazine ptosis in rat after oral administration. It counts as functional. Summed up: (§1)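 Rats dosed orally 0.5 h before tetrabenazine (10 mg/kg, sc). Ptosis scored present or absent 1 h later. ED50 taken as the dose preventing ptosis in 50% of animals.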
Test [3] has as its target Norepinephrine transporter (Rattus norvegicus, UniProt Q9WTR4). The test can be described thus: Inhibition of uptake of noradrenaline in rat brain hypothalamus. It counts as functional, tissue-based. In outline:
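Brain synaptosomes from immature female rats (19-21 days) were incubated 5 min at 37 °C with labelled amine at 10⁻⁷ M. Four to six drug concentrations were run in duplicate.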

Test [4] has as its target Sodium-dependent dopamine transporter (Rattus norvegicus, UniProt P23977). As to the kind of experiment: Inhibition of uptake of dopamine (DA) rat brain striatum. It counts as functional, tissue-based. Summed up: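 Brain synaptosomes from immature female rats (19-21 days) were incubated 5 min at 37 °C with labelled amine at 10⁻⁷ M. Four to six drug concentrations were run in duplicate. IC50 is the concentration inhibiting uptake by 50%.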

The target of test [5] is Sodium-dependent serotonin transporter (Homo sapiens, UniProt P31645). The test is classed as functional, organism-based.
Sequence of Sodium-dependent serotonin transporter (Homo sapiens, UniProt P31645) (P31645 whole entry): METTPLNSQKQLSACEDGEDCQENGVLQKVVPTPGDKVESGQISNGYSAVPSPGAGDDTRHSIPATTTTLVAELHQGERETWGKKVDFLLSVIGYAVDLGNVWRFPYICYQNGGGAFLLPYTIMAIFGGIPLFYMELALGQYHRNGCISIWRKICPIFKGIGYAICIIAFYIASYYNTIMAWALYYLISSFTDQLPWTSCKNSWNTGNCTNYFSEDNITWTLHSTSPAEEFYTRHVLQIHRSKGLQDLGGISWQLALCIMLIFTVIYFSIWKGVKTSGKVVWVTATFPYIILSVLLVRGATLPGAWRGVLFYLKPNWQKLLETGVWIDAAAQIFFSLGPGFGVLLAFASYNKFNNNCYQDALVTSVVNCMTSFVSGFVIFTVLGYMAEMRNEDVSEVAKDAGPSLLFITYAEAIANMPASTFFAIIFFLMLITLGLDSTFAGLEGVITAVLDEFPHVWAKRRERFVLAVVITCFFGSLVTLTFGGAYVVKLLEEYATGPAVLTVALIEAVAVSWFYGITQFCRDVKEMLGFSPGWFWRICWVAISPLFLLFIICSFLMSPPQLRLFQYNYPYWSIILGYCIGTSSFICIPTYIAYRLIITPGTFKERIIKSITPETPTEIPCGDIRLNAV
For test [6], the system named is Mus musculus. As to the kind of experiment: Potentiation of 5-HTP in mouse after subcutaneous administration. It counts as functional, organism-based. In outline:
(§2)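 Mice in groups of eight received L-5-HTP 100 mg/kg ip in 0.9% NaCl. Drug was given sc 30 min after 5-HTP. Tremor was rated at 75 min (0 none, 1 moderate, 2 severe). ED50 is the dose giving a mean score of 1, derived from the group global scores.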

In test [7] the test system is Rattus norvegicus. As to the kind of experiment: Antagonism of tetrabenazine ptosis in rat after oral administration. It counts as functional, organism-based. In outline:
as §1

The subject of test [8] is Mus musculus. The test can be described thus: Compound was tested for potentiation of 5-HTP in mouse after subcutaneous administration. The test is classed as functional. Conditions: sc. In outline: as §2
Test [9] deals with Mus musculus. As to the kind of experiment: Compound was tested for potentiation of 5-HTP in mouse after subcutaneous administration; Inactive at the dose 3 mg/kg. It counts as functional, organism-based. The arrangement: dose 3 mg/kg. Summed up:
as §2

The subject of test [10] is Mus musculus. As to the kind of experiment: Compound was tested for potentiation of 5-HTP in mouse after subcutaneous administration; Inactive at 25 mg/kg. Also on record: dose 25 mg/kg. It counts as functional, organism-based. In outline:
as §2

For test [11], the system named is Rattus norvegicus. The test can be described thus: Antagonism of tetrabenazine ptosis in rat after oral administration; Inactive at the dose 10 mg/kg. It counts as functional, organism-based. Also on record: dose 10 mg/kg. In outline:
as §1

Each structure is given as a SMILES string. Calls of active or inactive are those of the source. The calls are words filed in the database; no cut-off is given here.

Sequence of Sodium-dependent dopamine transporter (P23977 whole entry): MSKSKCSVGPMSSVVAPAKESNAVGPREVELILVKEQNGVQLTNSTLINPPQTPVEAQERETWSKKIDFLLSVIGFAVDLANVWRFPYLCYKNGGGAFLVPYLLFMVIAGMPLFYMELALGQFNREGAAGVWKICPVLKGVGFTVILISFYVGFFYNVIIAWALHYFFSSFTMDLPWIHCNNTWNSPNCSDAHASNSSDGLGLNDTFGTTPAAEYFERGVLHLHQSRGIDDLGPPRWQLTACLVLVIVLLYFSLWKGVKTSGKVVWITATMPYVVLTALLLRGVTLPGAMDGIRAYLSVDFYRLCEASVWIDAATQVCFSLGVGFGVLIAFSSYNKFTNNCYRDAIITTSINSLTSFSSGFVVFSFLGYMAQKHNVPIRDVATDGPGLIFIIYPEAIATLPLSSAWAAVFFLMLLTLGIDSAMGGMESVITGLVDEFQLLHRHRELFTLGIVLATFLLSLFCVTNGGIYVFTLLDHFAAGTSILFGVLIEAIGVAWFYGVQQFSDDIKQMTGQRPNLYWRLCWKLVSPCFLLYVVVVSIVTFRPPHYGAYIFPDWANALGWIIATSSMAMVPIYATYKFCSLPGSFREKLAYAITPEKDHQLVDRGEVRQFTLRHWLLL
Sequence of Sodium-dependent serotonin transporter (Rattus norvegicus, UniProt P31652) (P31652 whole entry): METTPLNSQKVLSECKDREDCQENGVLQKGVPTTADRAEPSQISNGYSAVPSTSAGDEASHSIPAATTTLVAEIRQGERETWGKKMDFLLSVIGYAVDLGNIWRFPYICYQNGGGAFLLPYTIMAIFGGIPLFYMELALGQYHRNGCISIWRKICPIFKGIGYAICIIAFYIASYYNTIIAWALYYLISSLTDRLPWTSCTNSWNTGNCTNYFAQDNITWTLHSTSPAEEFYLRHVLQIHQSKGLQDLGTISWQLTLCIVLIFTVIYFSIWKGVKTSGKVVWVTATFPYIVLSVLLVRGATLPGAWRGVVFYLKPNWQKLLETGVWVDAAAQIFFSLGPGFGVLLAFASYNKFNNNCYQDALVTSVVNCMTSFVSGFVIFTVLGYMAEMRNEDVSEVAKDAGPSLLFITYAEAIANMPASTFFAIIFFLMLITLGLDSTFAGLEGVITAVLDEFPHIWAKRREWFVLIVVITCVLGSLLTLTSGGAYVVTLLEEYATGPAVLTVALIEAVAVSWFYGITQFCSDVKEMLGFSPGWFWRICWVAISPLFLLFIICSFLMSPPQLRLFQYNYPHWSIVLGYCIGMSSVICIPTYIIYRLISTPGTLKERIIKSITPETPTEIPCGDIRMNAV
Sequence of Norepinephrine transporter (Q9WTR4 whole entry): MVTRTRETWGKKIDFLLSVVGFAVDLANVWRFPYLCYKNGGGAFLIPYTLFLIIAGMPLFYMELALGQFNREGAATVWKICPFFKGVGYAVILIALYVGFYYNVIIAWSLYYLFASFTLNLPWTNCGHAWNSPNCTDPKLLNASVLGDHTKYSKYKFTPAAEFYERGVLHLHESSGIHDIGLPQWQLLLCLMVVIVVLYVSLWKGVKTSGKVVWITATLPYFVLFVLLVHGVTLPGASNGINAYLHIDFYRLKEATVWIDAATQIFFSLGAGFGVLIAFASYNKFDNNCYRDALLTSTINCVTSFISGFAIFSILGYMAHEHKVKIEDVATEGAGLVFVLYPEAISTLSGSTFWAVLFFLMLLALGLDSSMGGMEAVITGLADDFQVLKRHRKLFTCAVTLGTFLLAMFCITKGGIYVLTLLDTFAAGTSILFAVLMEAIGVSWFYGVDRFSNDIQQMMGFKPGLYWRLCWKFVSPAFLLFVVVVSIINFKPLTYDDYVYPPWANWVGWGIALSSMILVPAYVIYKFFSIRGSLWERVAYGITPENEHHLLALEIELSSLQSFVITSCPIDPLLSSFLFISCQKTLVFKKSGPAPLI

For `O=C(O)/C=C/C(=O)O.c1ccc(-n2cc(CCC3CCNCC3)c3ccccc32)cc1`, the IC50 (commonly the concentration that inhibits the measured activity by half) in test [1] was 1000 nM; in test [3], 400 nM; in test [4], 20000 nM; in test [5], > 1000 nM. The AD50 in the test on Rattus norvegicus [2] is > 100 mg/kg. Further, in the test on Mus musculus [6], the ED50 (commonly the dose that gives a 50% effect, or the effect in half of the subjects) is “inactive”.
On to `Oc1ccc2[nH]cc(CCC3CCNCC3)c2c1`, for which the IC50 amounted to 600 nM in test [1], 1000 nM in test [3], 2700 nM in test [4] and 20 nM in [5]. For the same compound, the AD50 entry in the test on Rattus norvegicus [7] is “inactive”. Further, the ED50 entry in the test with Mus musculus [6] is “inactive”.
For `c1ccc2c(CCCC3CCNCC3)c[nH]c2c1`, the IC50 in [1] came to 40 nM; in test [3] it was 500 nM; in test [4], 3000 nM; in test [5] it was 60 nM. Further, the ED50 with Mus musculus [8] came to 8 mg/kg. The AD50 in the test with Rattus norvegicus [2] came out at 56 mg/kg.
Turning to `c1ccc(Cn2cc(CCC3CCNCC3)c3ccccc32)cc1`, the IC50 was 1900 nM in [1], 5000 nM in [3], 300 nM in test [4] and > 1000 nM in [5]. For the same compound, in the test with Rattus norvegicus [7], the AD50 entry is “inactive”. Besides, in the test with Mus musculus [6], the ED50 result was “inactive”.
Consider `Brc1ccc2[nH]cc(CC3CCNCC3)c2c1`, for which the IC50 in test [1] stood at 700 nM; in test [3], 600 nM; in test [4] it was 8000 nM; in test [5], 1000 nM. Moreover, in the test on Mus musculus [9], the ED50 entry was “inactive”. The same compound yielded an AD50 in the test with Rattus norvegicus [2] of 10 mg/kg.
As to `Cc1[nH]c2ccccc2c1CCC1CCNCC1`, the IC50 in test [1] is 2500 nM; in test [3], 6500 nM; in [4] it was 23000 nM; in test [5], > 1000 nM. For the same compound, in the test on Rattus norvegicus [2], the AD50 is >100 mg/kg. Further, the ED50 result in the test with Mus musculus [6] is “inactive”.
As to `Clc1ccc2[nH]cc(CCC3CCNCC3)c2c1`, the IC50 in test [1] was 130 nM; in [3], 650 nM; in test [4], 1500 nM; in test [5], 220 nM. Moreover, in the test on Rattus norvegicus [7], the AD50 entry was “inactive”. Further, in the test on Mus musculus [6], the ED50 entry was “inactive”.
`Fc1ccc2[nH]cc(CC3CCNCC3)c2c1`: the ED50 in the test with Mus musculus [8] worked out at 32 mg/kg. In addition, the AD50 in the test with Rattus norvegicus [2] is 100 mg/kg. The IC50 came to 1000 nM in [3], 7000 nM in test [4] and 170 nM in test [5].
As to `COc1ccc2[nH]cc(CC3CCNCC3)c2c1`, the IC50 in test [1] was 1000 nM; in [3], 9000 nM; in [4], > 100000 nM; in test [5], > 1000 nM. The AD50 result in the test on Rattus norvegicus [7] was “inactive”. Also, the ED50 entry in the test on Mus musculus [6] was “inactive”.
Turning to `CN(C)CCCN1c2ccccc2CCc2ccc(Cl)cc21` [CLOMIPRAMINE], in the test on Mus musculus [8], the ED50 came out at 6.5 mg/kg. For the same compound, in the test with Rattus norvegicus [2], the AD50 was 45 mg/kg. Moreover, in test [4], the IC50 was found to be 1000 nM.
In the case of `c1ccc2c(CCC3CCNCC3)c[nH]c2c1` [INDALPINE], the IC50 in test [1] stood at 10 nM; in test [3], 1600 nM; in [4] it was 18000 nM; in [5] it was 30 nM. Moreover, the ED50 in the test on Mus musculus [8] is 4 mg/kg.
As to `c1ccc(-c2[nH]c3ccccc3c2CCC2CCNCC2)cc1`, the IC50 in [1] is 2200 nM; in [3] it was 1500 nM; in test [4], 3500 nM; in [5], > 1000 nM. The AD50 entry in the test with Rattus norvegicus [7] was “inactive”. Further, the ED50 result in the test on Mus musculus [6] was “inactive”.
For `COc1ccc2[nH]cc(CCC3CCNCC3)c2c1`, the IC50 in [1] was 140 nM; in [3] it was 3000 nM; in [4], 20000 nM; in [5], > 1000 nM. Further, the AD50 result in the test with Rattus norvegicus [7] is “inactive”. The ED50 entry with Mus musculus [6] was “inactive”.
Turning to `CN1CCC(CCc2c[nH]c3ccccc23)CC1`, the IC50 in test [1] was 450 nM; in [3], 40000 nM; in test [4], 6500 nM; in test [5], > 1000 nM. Also, the AD50 result in the test on Rattus norvegicus [7] is “inactive”. Also, the ED50 entry in the test on Mus musculus [6] was “inactive”.
For `Cn1cc(CCC2CCNCC2)c2ccccc21`, the IC50 was found to be 400 nM in [1], 1300 nM in test [3], 30000 nM in test [4] and 400 nM in test [5]. Further, the AD50 result in the test with Rattus norvegicus [7] was “inactive”. For the same compound, the ED50 entry in the test with Mus musculus [10] is “inactive”.
`c1ccc2c(CC3CCNCC3)c[nH]c2c1`: the IC50 in test [1] turned out to be 50 nM; in test [3] it was 1500 nM; in test [4] it was 20000 nM; in test [5], 550 nM. Besides, the ED50 with Mus musculus [8] was 10 mg/kg. The AD50 result in the test on Rattus norvegicus [7] was “inactive”.
For `CN1CCC(CCc2cn(C)c3ccccc23)CC1`, the IC50 in test [1] is 1700 nM; in [3] it was > 10000 nM; in test [4] it was > 100000 nM; in test [5], > 1000 nM. In addition, in the test on Rattus norvegicus [7], the AD50 result was “inactive”. Moreover, the ED50 result in the test on Mus musculus [6] was “inactive”.
Take `Oc1ccc2c(CCC3CCNCC3)c[nH]c2c1`: the IC50 was 1500 nM in test [1], 600 nM in test [3], 150 nM in test [4] and > 1000 nM in [5]. In addition, in the test with Rattus norvegicus [7], the AD50 entry was “inactive”. The ED50 entry with Mus musculus [6] is “inactive”.
With `Clc1ccc2[nH]cc(CC3CCNCC3)c2c1`, the IC50 was 700 nM in [1], 1800 nM in test [3], 12000 nM in test [4] and > 1000 nM in test [5]. For the same compound, the ED50 result with Mus musculus [9] was “inactive”. In the test with Rattus norvegicus [11], the AD50 entry is “inactive”.
